Converted amounts (≈) assume the structure as drawn.
Key:
Format in all cases: functional
Staphylococcus aureus = test: Antibacterial activity against methicillin-sensitive Staphylococcus aureus isolated from patient with diabetic foot infection after 18 to 24 hrs by broth microdilution method
Procedure, shortened: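 Subcultured on Trypticase soy blood agar, then broth microdilution in cation-adjusted Mueller-Hinton broth. Trays were made in-house with serial twofold drug dilutions and stored at −70°C. Inoculum was colonies from overnight growth, final approximately 5 × 10^5 CFU/ml. MIC was read after 18 to 24 h at 37°C. QC strains: S. aureus ATCC 29213 and E. coli ATCC 25922.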

Lacrimispora sphenoides [1] = test: Antibacterial activity against Clostridium sphenoides isolated from patient with diabetic foot infection assessed as percent resistant isolates after 44 to 48 hrs by agar dilution method
Procedure, shortened: (§1)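 Agar dilution per CLSI M11-A7. Twofold drug dilutions made on the test day and added to molten agar. Replicator-applied inoculum of 10^5 CFU/spot. Drug-free control plates inoculated before and after each drug set. Incubation at 37°C for 44 to 48 h, anaerobic chamber. MIC taken as the lowest concentration giving no growth or a marked change in growth versus controls.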

Streptococcus agalactiae = test: Antibacterial activity against Streptococcus agalactiae isolated from patient with diabetic foot infection after 18 to 24 hrs by broth microdilution method
Procedure, shortened: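 Streptococcal isolates were subcultured on Trypticase soy blood agar. Broth microdilution used cation-adjusted Mueller-Hinton broth with lysed horse blood, in in-house trays of serial twofold drug dilutions stored at −70°C. Overnight colonies were suspended to a final inoculum of approximately 5 × 10^5 CFU/ml. MIC was read after 18 to 24 h incubation at 37°C.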

Corynebacterium simulans = test: Antibacterial activity against Corynebacterium simulans isolated from patient with diabetic foot infection assessed as percent resistant isolates after 48 hrs by broth microdilution method
Procedure, shortened: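 Isolates subcultured on Trypticase soy blood agar. Broth microdilution in cation-adjusted Mueller-Hinton broth with lysed horse blood, using in-house twofold dilution trays stored at −70°C. Inoculum from overnight colonies at about 5 × 10^5 CFU/ml final. Read after 18 to 24 h at 37°C, up to 48 h for some Corynebacterium strains.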

Enterobacter cloacae = test: Antibacterial activity against Enterobacter cloacae isolated from patient with diabetic foot infection assessed as percent resistant isolates after 18 to 24 hrs by broth microdilution method
Procedure, shortened: (§2)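 Aerobes subcultured on Trypticase soy blood agar, then broth microdilution in cation-adjusted Mueller-Hinton broth. Trays prepared in-house with twofold dilutions and stored at −70°C. Overnight colonies suspended to about 5 × 10^5 CFU/ml final. Read after 18 to 24 h at 37°C. QC strains included S. aureus ATCC 29213 and E. coli ATCC 25922.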

Klebsiella oxytoca = test: Antibacterial activity against Klebsiella oxytoca isolated from patient with diabetic foot infection assessed as percent resistant isolates after 18 to 24 hrs by broth microdilution method; procedure, shortened: as §2
Klebsiella pneumoniae = test: Antibacterial activity against Klebsiella pneumoniae isolated from patient with diabetic foot infection assessed as percent resistant isolates after 18 to 24 hrs by broth microdilution method; procedure, shortened: as §2
Porphyromonas somerae = test: Antibacterial activity against Porphyromonas somerae isolated from patient with diabetic foot infection after 44 to 48 hrs by agar dilution method
Procedure, shortened: (§3)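 CLSI M11-A7 agar dilution: serial twofold drug dilutions made on the test day and added to molten agar. Spots of 10^5 CFU were applied by replicator, with drug-free control plates inoculated before and after each set. Incubation was 44 to 48 h at 37°C in an anaerobic chamber. MIC was the lowest concentration giving no growth or a marked change in growth versus controls.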

Clostridium cadaveris [2] = test: Antibacterial activity against Clostridium cadaveris isolated from patient with diabetic foot infection after 44 to 48 hrs by agar dilution method; procedure, shortened: as §3
Clostridium cadaveris [3] = test: Antibacterial activity against Clostridium cadaveris isolated from patient with diabetic foot infection assessed as percent resistant isolates after 44 to 48 hrs by agar dilution method; procedure, shortened: as §1
Proteus vulgaris = test: Antibacterial activity against Proteus vulgaris isolated from patient with diabetic foot infection assessed as percent resistant isolates after 18 to 24 hrs by broth microdilution method; procedure, shortened: as §2
Bacteroides stercoris = test: Antibacterial activity against Bacteroides stercoris isolated from patient with diabetic foot infection after 44 to 48 hrs by agar dilution method; procedure, shortened: as §3
[4] = test system: Anaerocolumna aminovalerica; test: Antibacterial activity against Clostridium aminovalericum isolated from patient with diabetic foot infection assessed as percent resistant isolates after 44 to 48 hrs by agar dilution method; procedure, shortened: as §1
[5] = test system: Peptostreptococcus anaerobius; test: Antibacterial activity against Peptostreptococcus anaerobius isolated from patient with diabetic foot infection after 44 to 48 hrs by agar dilution method; procedure, shortened: as §3
[6] = test system: Peptostreptococcus anaerobius; test: Antibacterial activity against Peptostreptococcus anaerobius isolated from patient with diabetic foot infection assessed as percent resistant isolates after 44 to 48 hrs by agar dilution method; procedure, shortened: as §1
[7] = test system: Bacteroides thetaiotaomicron; test: Antibacterial activity against Bacteroides thetaiotaomicron isolated from patient with diabetic foot infection after 44 to 48 hrs by agar dilution method; procedure, shortened: as §3
Lacrimispora sphenoides [8] = test: Antibacterial activity against Clostridium sphenoides isolated from patient with diabetic foot infection after 44 to 48 hrs by agar dilution method; procedure, shortened: as §3
[9] = test system: Corynebacterium urealyticum; test: Antibacterial activity against Corynebacterium urealyticum isolated from patient with diabetic foot infection after 48 hrs by broth microdilution method
Procedure, shortened: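 Isolates were subcultured on Trypticase soy blood agar. Broth microdilution used cation-adjusted Mueller-Hinton broth with lysed horse blood, in-house trays of twofold drug dilutions stored at −70°C. Colonies from overnight growth gave a final inoculum of about 5 × 10^5 CFU/ml. Trays were read after 18 to 24 h at 37°C, up to 48 h for some strains.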

[10] = test system: Porphyromonas asaccharolytica; test: Antibacterial activity against Porphyromonas asaccharolyticus isolated from patient with diabetic foot infection assessed as percent resistant isolates after 44 to 48 hrs by agar dilution method; procedure, shortened: as §1
Phocaeicola vulgatus = test: Antibacterial activity against Bacteroides vulgatus isolated from patient with diabetic foot infection assessed as percent resistant isolates after 44 to 48 hrs by agar dilution method; procedure, shortened: as §1
[11] = test system: Streptococcus dysgalactiae subsp. equisimilis; test: Antibacterial activity against Streptococcus dysgalactiae subsp. equisimilis isolated from patient with diabetic foot infection assessed as percent resistant isolates after 18 to 24 hrs by broth microdilution method
Procedure, shortened: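 Streptococci subcultured on Trypticase soy blood agar and tested by broth microdilution in cation-adjusted Mueller-Hinton broth with lysed horse blood. In-house twofold dilution trays stored at −70°C. About 5 × 10^5 CFU/ml final inoculum from overnight colonies. Read after 18 to 24 h at 37°C.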

Bacteroides fragilis = test: Antibacterial activity against Bacteroides fragilis isolated from patient with diabetic foot infection assessed as percent resistant isolates after 44 to 48 hrs by agar dilution method; procedure, shortened: as §1
[12] = test system: Parabacteroides distasonis; test: Antibacterial activity against Parabacteroides distasonis isolated from patient with diabetic foot infection after 44 to 48 hrs by agar dilution method; procedure, shortened: as §3
Parvimonas micra = test: Antibacterial activity against Peptostreptococcus micros isolated from patient with diabetic foot infection after 44 to 48 hrs by agar dilution method; procedure, shortened: as §3
Bacteroides uniformis = test: Antibacterial activity against Bacteroides uniformis isolated from patient with diabetic foot infection assessed as percent resistant isolates after 44 to 48 hrs by agar dilution method; procedure, shortened: as §1

| Compound | MIC50 (Staphylococcus aureus) [µg/mL] | MIC90 (Staphylococcus aureus) [µg/mL] | Activity (Lacrimispora sphenoides [1]) [%] | MIC50 (Streptococcus agalactiae) [µg/mL] | MIC90 (Streptococcus agalactiae) [µg/mL] | Activity (Corynebacterium simulans) [%] | Activity (Enterobacter cloacae) [%] | Activity (Klebsiella oxytoca) [%] | Activity (Klebsiella pneumoniae) [%] | MIC50 (Porphyromonas somerae) [µg/mL] | MIC90 (Porphyromonas somerae) [µg/mL] | MIC50 (Clostridium cadaveris [2]) [µg/mL] | MIC90 (Clostridium cadaveris [2]) [µg/mL] | Activity (Clostridium cadaveris [3]) [%] | Activity (Proteus vulgaris) [%] | MIC50 (Bacteroides stercoris) [µg/mL] | MIC90 (Bacteroides stercoris) [µg/mL] | Activity [4] [%] | MIC50 [5] [µg/mL] | MIC90 [5] [µg/mL] | other results |
| --- | --- | --- | --- | --- | --- | --- | --- | --- | --- | --- | --- | --- | --- | --- | --- | --- | --- | --- | --- | --- | --- |
| C[C@@H](O)[C@H]1C(=O)N2C(C(=O)O)=C(SCCNC=N)C[C@H]12 [IMIPENEM ANHYDROUS] | ≤ 0.015 | 0.03 (≈ 0.1 µM) | 0 | ≤ 0.015 | ≤ 0.015 | 0 | 0 | 0 | 0 | < 0.015 | ≤ 0.015 | 0.25 (≈ 0.835 µM) | 2 (≈ 6.68 µM) | 0 | 0 | 0.5 (≈ 1.67 µM) | 1 (≈ 3.34 µM) | 0 | 0.03 (≈ 0.1 µM) | 0.06 (≈ 0.2 µM) | Activity [6]: 0%; MIC50 [7]: 0.5 µg/mL (≈ 1.67 µM); MIC90 [7]: 1 µg/mL (≈ 3.34 µM); MIC50 (Lacrimispora sphenoides [8]): 0.25 µg/mL (≈ 0.835 µM); MIC90 (Lacrimispora sphenoides [8]): 2 µg/mL (≈ 6.68 µM); MIC50 [9]: 0.25 µg/mL (≈ 0.835 µM); MIC90 [9]: 32 µg/mL (≈ 107 µM); Activity [10]: 0%; Activity (Phocaeicola vulgatus): 0%; Activity [11]: 0%; Activity (Bacteroides fragilis): 0%; MIC50 [12]: 0.5 µg/mL (≈ 1.67 µM); MIC90 [12]: 1 µg/mL (≈ 3.34 µM); MIC50 (Parvimonas micra): 0.03 µg/mL (≈ 0.1 µM); MIC90 (Parvimonas micra): 0.06 µg/mL (≈ 0.2 µM); Activity (Bacteroides uniformis): 0% |
| C[C@@H](O)[C@H]1C(=O)N2C(C(=O)O)=C(S[C@@H]3CN[C@H](C(=O)N(C)C)C3)[C@H](C)[C@H]12 [MEROPENEM] | 0.06 (≈ 0.156 µM) | 0.125 (≈ 0.326 µM) | 0 | 0.06 (≈ 0.156 µM) | 0.06 (≈ 0.156 µM) | 0 | 0 | 0 | 0 | ≤ 0.015 | ≤ 0.015 | 0.06 (≈ 0.156 µM) | 1 (≈ 2.61 µM) | 0 | 0 | 0.25 (≈ 0.652 µM) | 1 (≈ 2.61 µM) | 0 | 0.125 (≈ 0.326 µM) | 0.25 (≈ 0.652 µM) | Activity [6]: 0%; MIC50 [7]: 0.25 µg/mL (≈ 0.652 µM); MIC90 [7]: 1 µg/mL (≈ 2.61 µM); MIC50 (Lacrimispora sphenoides [8]): 0.06 µg/mL (≈ 0.156 µM); MIC90 (Lacrimispora sphenoides [8]): 1 µg/mL (≈ 2.61 µM); MIC50 [9]: 1 µg/mL (≈ 2.61 µM); MIC90 [9]: 16 µg/mL (≈ 41.7 µM); Activity [10]: 0%; Activity (Phocaeicola vulgatus): 0%; Activity [11]: 0%; Activity (Bacteroides fragilis): 0%; MIC50 [12]: 0.25 µg/mL (≈ 0.652 µM); MIC90 [12]: 1 µg/mL (≈ 2.61 µM); MIC50 (Parvimonas micra): 0.125 µg/mL (≈ 0.326 µM); MIC90 (Parvimonas micra): 0.25 µg/mL (≈ 0.652 µM); Activity (Bacteroides uniformis): 0% |

Source: ChEMBL document CHEMBL1153560, “In vitro activities of doripenem and six comparator drugs against 423 aerobic and anaerobic bacterial isolates from infected diabetic foot wounds” (2008)
